Measured values published in ChEMBL document CHEMBL3351780, “Novel hybrids of metronidazole and quinolones: synthesis, bioactive evaluation, cytotoxicity, preliminary antimicrobial mechanism and effect of metal ions on their transportation by human serum albumin” (Eur J Med Chem, 2014).
Converted amounts (≈) assume the structure as drawn.

Legend:
[1] = tested on: Micrococcus luteus; assay: Antibacterial activity against Micrococcus luteus by two-fold serial dilution method; type: functional
Method in brief: (§1)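 Standard two-fold serial dilution in 96-well microtest plates following NCCLS. Top dilutions printed as 32, 16, 8, 4, 2, 1, 0.5 ug/mL. Wells inoculated and held at 37 °C for 24 h. Growth judged visually and by spectrophotometer, in triplicate. MIC is the lowest concentration giving complete growth inhibition.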

[2] = tested on: Streptococcus pneumoniae; assay: Antibacterial activity against Streptococcus pneumoniae by two-fold serial dilution method; type: functional; method in brief: as §1
[3] = tested on: Saccharomyces cerevisiae; assay: Antifungal activity against Saccharomyces cerevisiae after 24 hrs by microbroth dilution method; type: functional
Method in brief: (§2)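 Spore suspension prepared in sterile distilled water from one-day-old cultures on Sabouraud agar, final 1-5 x 10^3 spores/mL. Compounds were serially diluted in RPMI 1640 to give eleven dilutions. Incubation at 35 °C for 24 h. Growth read visually and spectrophotometrically, in triplicate. MIC is the lowest concentration with complete inhibition.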

[4] = tested on: Escherichia coli; assay: Antibacterial activity against Escherichia coli DH52 by two-fold serial dilution method; type: functional; method in brief: as §1
[5] = Octanol-water partition co-efficient, log P of the compound by shake flask method; type: physicochemical
[6] = tested on: Pichia norvegensis; assay: Antifungal activity against Candida mycoderma after 24 hrs by microbroth dilution method; type: functional
[7] = Aqueous solubility of the compound by UV-spectrophotometry; type: physicochemical
[8] = tested on: Staphylococcus aureus; assay: Antibacterial activity against Staphylococcus aureus ATCC 25923 by two-fold serial dilution method; type: functional; method in brief: as §1
[9] = tested on: Candida albicans; assay: Antifungal activity against Candida albicans ATCC 76615 after 24 hrs by microbroth dilution method; type: functional; conditions: ATCC 76615, 24 h; method in brief: as §2
[10] = tested on: Pseudomonas aeruginosa; assay: Antibacterial activity against Pseudomonas aeruginosa by two-fold serial dilution method; type: functional; method in brief: as §1
[11] = Antibacterial activity against Eberthella typhosa by two-fold serial dilution method; type: functional
Method in brief: (§3)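 MIC read as the lowest concentration giving complete growth inhibition. Two-fold serial dilutions were made in 96-well plates following NCCLS, giving a series down to 0.5 µg/mL (…32, 16, 8, 4, 2, 1, 0.5). Plates were inoculated and incubated at 37 °C for 24 h. A DMSO-with-inoculum control without drug was included. Growth was monitored visually and spectrophotometrically, in triplicate.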

[12] = tested on: Bacillus spizizenii; assay: Antibacterial activity against Bacillus subtilis ATCC 6633 by two-fold serial dilution method; type: functional; method in brief: as §1
[13] = tested on: Cyberlindnera jadinii; assay: Antifungal activity against Candida utilis after 24 hrs by microbroth dilution method; type: functional; conditions: Williopsis jadinii; method in brief: as §2
[14] = tested on: Staphylococcus aureus; assay: Antibacterial activity against methicillin-resistant Staphylococcus aureus N315 by two-fold serial dilution method; type: functional; method in brief: as §3
[15] = Dissociation constant, pKa of the compound by UV-spectroscopy; type: physicochemical
Method in brief: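 DMSO stock at 4.0 × 10^-3 mol/L added to 2 mL of buffer, then shaken 10 min at room temperature. Buffers were acetate (pH 4.0–5.0), MES (5.5–6.5), HEPES (7.0–8.0) and CHES (8.5–9.4), each from 500 mM stocks. Scans ran 210–400 nm and were normalized. Absolute differences from the acid spectrum were summed at 244 and 308 nm, plotted against pH and fitted to obtain pKa.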

[16] = tested on: Shigella dysenteriae; assay: Antibacterial activity against Shigella dysenteriae by two-fold serial dilution method; type: functional; method in brief: as §3

Row | SMILES | MIC [1] | MIC [2] | MIC [3] | MIC [4] | logP [5] | MIC [6] | solubility [7] | MIC [8] | MIC [9] | MIC [10] | MIC [11] | MIC [12] | MIC [13] | MIC [14] | pKa [15] | MIC [16]
1 | Cc1ncc([N+](=O)[O-])n1CC(O)Cn1cc(C(=O)O)c(=O)c2cc(F)cc(F)c21 (configuration not stated) | 2 µg/mL (≈ 4.9 µM) | 16 µg/mL (≈ 39.2 µM) | 64 µg/mL (≈ 157 µM) | 4 µg/mL (≈ 9.8 µM) | -0.21 | 128 µg/mL (≈ 313 µM) | 570 µg/mL (≈ 1400 µM) | 16 µg/mL (≈ 39.2 µM) | 32 µg/mL (≈ 78.4 µM) | 2 µg/mL (≈ 4.9 µM) | 16 µg/mL (≈ 39.2 µM) | 4 µg/mL (≈ 9.8 µM) | 512 µg/mL (≈ 1250 µM) | 2 µg/mL (≈ 4.9 µM) | 5.33 | 4 µg/mL (≈ 9.8 µM)
2 | O=C(O)c1cn(CC(O)Cn2cnc([N+](=O)[O-])c2)c2c(Cl)cc(Cl)cc2c1=O (configuration not stated) | 8 µg/mL (≈ 18.7 µM) | 8 µg/mL (≈ 18.7 µM) | 128 µg/mL (≈ 300 µM) | 8 µg/mL (≈ 18.7 µM) |  | 64 µg/mL (≈ 150 µM) |  | 8 µg/mL (≈ 18.7 µM) | 256 µg/mL (≈ 599 µM) | 8 µg/mL (≈ 18.7 µM) | 16 µg/mL (≈ 37.5 µM) | 4 µg/mL (≈ 9.36 µM) | 256 µg/mL (≈ 599 µM) | 16 µg/mL (≈ 37.5 µM) |  | 8 µg/mL (≈ 18.7 µM)
3 | Cc1ncc([N+](=O)[O-])n1CC(O)Cn1cc(C(=O)O)c(=O)c2cc(F)c(Cl)cc21 (configuration not stated) | 64 µg/mL (≈ 151 µM) | 8 µg/mL (≈ 18.8 µM) | 128 µg/mL (≈ 301 µM) | 2 µg/mL (≈ 4.71 µM) | 0.18 | 256 µg/mL (≈ 603 µM) | 430 µg/mL (≈ 1010 µM) | 32 µg/mL (≈ 75.3 µM) | 64 µg/mL (≈ 151 µM) | 16 µg/mL (≈ 37.7 µM) | 128 µg/mL (≈ 301 µM) | 8 µg/mL (≈ 18.8 µM) | 512 µg/mL (≈ 1210 µM) | 4 µg/mL (≈ 9.42 µM) | 5.14 | 16 µg/mL (≈ 37.7 µM)
4 | Cc1ncc([N+](=O)[O-])n1CC(O)Cn1cc(C(=O)O)c(=O)c2cc(Cl)cc(Cl)c21 (configuration not stated) | 16 µg/mL (≈ 36.3 µM) | 16 µg/mL (≈ 36.3 µM) | 64 µg/mL (≈ 145 µM) | 32 µg/mL (≈ 72.5 µM) | 0.22 | 256 µg/mL (≈ 580 µM) | 350 µg/mL (≈ 793 µM) | 16 µg/mL (≈ 36.3 µM) | 128 µg/mL (≈ 290 µM) | 8 µg/mL (≈ 18.1 µM) | 32 µg/mL (≈ 72.5 µM) | 8 µg/mL (≈ 18.1 µM) | 256 µg/mL (≈ 580 µM) | 32 µg/mL (≈ 72.5 µM) | 5.26 | 16 µg/mL (≈ 36.3 µM)
5 | COc1ccc2c(c1)c(=O)c(C(=O)O)cn2CC(O)Cn1c([N+](=O)[O-])cnc1C (configuration not stated) | 512 µg/mL (≈ 1270 µM) | 64 µg/mL (≈ 159 µM) | 256 µg/mL (≈ 636 µM) | 64 µg/mL (≈ 159 µM) | -0.24 | 512 µg/mL (≈ 1270 µM) | 400 µg/mL (≈ 994 µM) | 32 µg/mL (≈ 79.5 µM) | 128 µg/mL (≈ 318 µM) | 512 µg/mL (≈ 1270 µM) | 8 µg/mL (≈ 19.9 µM) | 32 µg/mL (≈ 79.5 µM) | 128 µg/mL (≈ 318 µM) | 8 µg/mL (≈ 19.9 µM) | 5.72 | 32 µg/mL (≈ 79.5 µM)
6 | Cc1ncc([N+](=O)[O-])n1CC(O)Cn1cc(C(=O)O)c(=O)c2cc(F)ccc21 (configuration not stated) | 2 µg/mL (≈ 5.12 µM) | 8 µg/mL (≈ 20.5 µM) | 64 µg/mL (≈ 164 µM) | 8 µg/mL (≈ 20.5 µM) | -0.13 | 256 µg/mL (≈ 656 µM) | 380 µg/mL (≈ 974 µM) | 8 µg/mL (≈ 20.5 µM) | 128 µg/mL (≈ 328 µM) | 4 µg/mL (≈ 10.2 µM) | 32 µg/mL (≈ 82 µM) | 16 µg/mL (≈ 41 µM) | 512 µg/mL (≈ 1310 µM) | 2 µg/mL (≈ 5.12 µM) | 5.18 | 1 µg/mL (≈ 2.56 µM)
7 | COc1ccc2c(c1)c(=O)c(C(=O)O)cn2CC(O)Cn1cnc([N+](=O)[O-])c1 (configuration not stated) | 256 µg/mL (≈ 659 µM) | 64 µg/mL (≈ 165 µM) | 512 µg/mL (≈ 1320 µM) | 64 µg/mL (≈ 165 µM) |  | 128 µg/mL (≈ 330 µM) |  | 64 µg/mL (≈ 165 µM) | 128 µg/mL (≈ 330 µM) | 128 µg/mL (≈ 330 µM) | 32 µg/mL (≈ 82.4 µM) | 16 µg/mL (≈ 41.2 µM) | 128 µg/mL (≈ 330 µM) | 16 µg/mL (≈ 41.2 µM) |  | 16 µg/mL (≈ 41.2 µM)
8 | O=C(O)c1cn(CC(O)Cn2cnc([N+](=O)[O-])c2)c2ccc(F)cc2c1=O (configuration not stated) | 16 µg/mL (≈ 42.5 µM) | 8 µg/mL (≈ 21.3 µM) | 64 µg/mL (≈ 170 µM) | 8 µg/mL (≈ 21.3 µM) |  | 256 µg/mL (≈ 680 µM) |  | 16 µg/mL (≈ 42.5 µM) | 64 µg/mL (≈ 170 µM) | 8 µg/mL (≈ 21.3 µM) | 8 µg/mL (≈ 21.3 µM) | 16 µg/mL (≈ 42.5 µM) | 128 µg/mL (≈ 340 µM) | 8 µg/mL (≈ 21.3 µM) |  | 8 µg/mL (≈ 21.3 µM)
9 | O=C(O)c1cn(CC(O)Cn2cnc([N+](=O)[O-])c2)c2c(F)cc(F)cc2c1=O (configuration not stated) | 8 µg/mL (≈ 20.3 µM) | 16 µg/mL (≈ 40.6 µM) | 256 µg/mL (≈ 649 µM) | 32 µg/mL (≈ 81.2 µM) |  | 64 µg/mL (≈ 162 µM) |  | 16 µg/mL (≈ 40.6 µM) | 16 µg/mL (≈ 40.6 µM) | 32 µg/mL (≈ 81.2 µM) | 32 µg/mL (≈ 81.2 µM) | 8 µg/mL (≈ 20.3 µM) | 256 µg/mL (≈ 649 µM) | 16 µg/mL (≈ 40.6 µM) |  | 32 µg/mL (≈ 81.2 µM)
